# Measured values pooled from the literature.
# Compare with care: the assays were run in different laboratories.
# Target: Serine/threonine-protein kinase 24 (STK24, Homo sapiens, UniProt Q9Y6E0)
SMILES,effect on,action,method,cell line,tested at,measurement,result
N#CC1(c2ccccn2)CCN(Cc2cc(C(=O)N3CCCC3)c(=O)n3ccccc23)CC1,cell-free assay,,competition with immobilised ligand,,1 µM,remaining binding,87%
CCN1CCN(Cc2ccc(NC(=O)c3ccc(C)c(/C=C/c4cnc5[nH]ccc5c4OC)c3)cc2C(F)(F)F)CC1,target engagement in cells,inhibitor,chemoproteomics,A-375,50 nM,inhibition,-17%
CCN(CC)CCNC(=O)c1c(C)[nH]c(/C=C2\C(=O)Nc3ccc(F)cc32)c1C,cell-free assay,,,,0.5 µM,remaining signal,39.7%
O=C(N[C@H]1CCCCC/C=C\C2C[C@@]2(C(=O)O)NC(=O)[C@@H]2C[C@@H](Oc3ccncc3)CN2C1=O)OC1CCCC1 (stereo partly shown),binding,,competition with immobilised ligand,,1 µM,remaining binding,81%
Cn1cncc1C1=CN(c2ncnc3[nH]cnc23)CCS1,enzyme activity,inhibitor,radiometric,,2 µM,inhibition,-15.6%
Cc1ccc(Nc2nccc(N(C)c3ccc4c(C)n(C)nc4c3)n2)cc1S(N)(=O)=O,enzyme activity,inhibitor,,,0.3 µM,inhibition,-5%
CC(C)(C)c1nc2c(s1)c1nc(N)ncc1c1ccc(NS(=O)(=O)c3c(F)cccc3F)c(F)c12,enzyme activity,inhibitor,radiometric,,1 µM,remaining activity,28%
COc1cc(-c2cc(-c3ccc(N4CCNCC4)cc3)cnc2C)cc(OC)c1OC,enzyme activity,inhibitor,,,1 µM,inhibition,4%
NS(=O)(=O)c1cc(NC(=O)C2(c3ccccc3Cl)CC2)ccc1Oc1cccc(Cl)c1,cell-free assay,,competition with immobilised ligand,,1 µM,remaining binding,93%
COc1cc(Nc2c(C#N)cnc3cc(OCCCN4CCN(C)CC4)c(OC)cc23)c(Cl)cc1Cl,cell-free assay,,,,0.5 µM,remaining signal,11%
Cn1c2c(Cl)c(Cl)ccc2c2cc(N)[nH]c(=O)c21,thermal stability,,DSF,,10 µM,ΔTm,0.6 °C
N#CCCc1ccc2c(c1)-c1[nH]c3ccc([N+](=O)[O-])cc3c1CC(=O)N2,cell-free assay,,,,0.5 µM,remaining signal,57.7%
CN1CCC2(CC1)NC(=O)c1c(c3ccc(Cl)c(Cl)c3n1C)C2C#N (racemic),thermal stability,,DSF,,10 µM,ΔTm,-0.6 °C
O=C(Nc1ccc(Oc2ccc(F)cc2)cc1)N1CCc2ncccc2[C@H]1c1ccc(F)cc1,cell-free assay,,competition with immobilised ligand,,1 µM,remaining binding,93%
O=C(Nc1cnn(-c2csc(C(=O)NC3COC3)c2)c1)Nc1c(F)cccc1Cl,enzyme activity,inhibitor,,,5 µM,remaining activity,81.6%
Cc1ccc(NC(=O)c2ccc(C)c(C(F)(F)F)c2)cc1C#Cc1nn(C2CCC(O)CC2)c2ncnc(N)c12 (stereo not shown),cell-free assay,,,,10 µM,remaining signal,114%
Cn1c2c(c3ccc(Cl)c(Cl)c31)C(C#N)C1(CCN(C(=O)OC(C)(C)C)CC1)NC2=O (racemic),thermal stability,,DSF,,10 µM,ΔTm,0 °C
CC(C)(O)[C@H]1CC[C@H](Nc2ccc3ncc(-c4cccc(C(F)(F)F)c4)n3n2)CC1,enzyme activity,inhibitor,,,1 µM,remaining activity,96.1%
CC1=C(C#N)C(c2ccc3c(c2)c(NC(=O)c2ccccc2C)nn3C)C(C#N)=C(C)N1,cell-free assay,,competition with immobilised ligand,,1 µM,remaining binding,100%
COc1cc2ncnc(Nc3ccc(Oc4ccccc4)cc3C)c2cc1OC,enzyme activity,inhibitor,,,1 µM,inhibition,9%
Cc1cnc(NC2CCOCC2)nc1-n1cnc(C(=O)NC(CN)c2cc(F)cc(Cl)c2)c1 (stereo not shown),enzyme activity,inhibitor,radiometric,,1 µM,remaining activity,32%
CCN1CCN(Cc2ccc(NC(=O)c3ccc(C)c(Oc4ccnc5[nH]ccc45)c3)cc2C(F)(F)F)CC1,target engagement in cells,inhibitor,chemoproteomics,Huh-7,1 µM,inhibition,-56%
CNC(=O)c1cc(Oc2ccc(NC(=O)Nc3ccc(Cl)c(C(F)(F)F)c3)cc2)ccn1,enzyme activity,inhibitor,,,0.3 µM,inhibition,-9%
Oc1cccc(-c2nc(N3CCOCC3)c3oc4ncccc4c3n2)c1,cell-free assay,,,,0.5 µM,remaining signal,100%
Cn1c2c(Cl)c(Cl)ccc2c2cn[nH]c(=O)c21,thermal stability,,DSF,,10 µM,ΔTm,0.7 °C
CCCS(=O)(=O)Nc1ccc(F)c(C(=O)c2c[nH]c3ncc(-c4ccc(Cl)cc4)cc23)c1F,enzyme activity,inhibitor,,,1 µM,inhibition,< 20%
COc1cc(Cl)c(C(=O)N[C@@H](CN[C@H]2CC[C@@H](N)CC2)Cc2ccc(C#N)cc2)cc1-c1ccc(CN[C@H](C)c2ccc(C)cc2)o1,enzyme activity,inhibitor,,,1 µM,remaining activity,96%
O=C(Nc1cnn(-c2csc(C(=O)NC3COC3)c2)c1)Nc1ccccc1Cl,enzyme activity,inhibitor,,,5 µM,remaining activity,113%
O=C(Nc1cccnn1)N1CCC(=Cc2cccc(Oc3ccc(C(F)(F)F)cn3)c2)CC1,cell-free assay,,competition with immobilised ligand,,1 µM,remaining binding,100%
Cn1c2c(c3ccc(Cl)c(Cl)c31)C(C#N)C1(CCOCC1)NC2=O (stereo not shown),thermal stability,,DSF,,10 µM,ΔTm,-0.3 °C
COc1ccc2c(O[C@@H]3C[C@H]4C(=O)N[C@]5(C(=O)O)CC5/C=C\CCCCC[C@H](NC(=O)OC5CCCC5)C(=O)N4C3)cc(-c3csc(NC(=O)C(C)C)n3)nc2c1C (stereo partly shown),cell-free assay,,competition with immobilised ligand,,1 µM,remaining binding,100%
COc1cccc2c(NCc3ccccc3)nc(-n3c(N)nc4ccccc43)nc12,target engagement in cells,inhibitor,chemoproteomics,,20 mM,inhibition,-9.9%
COc1cc(/C=C/C(=O)CC(=O)/C=C/c2ccc(O)c(OC)c2)ccc1O,enzyme activity,inhibitor,,,1 µM,activity vs control,91%
C[C@H](NC(=O)c1cnc2n1[C@](C)(Cc1ccc(C#N)cc1)C(=O)N2c1cc(Cl)c(F)c(Cl)c1)C(=O)NC1(c2ccccn2)CC1,cell-free assay,,competition with immobilised ligand,,1 µM,remaining binding,100%
